“And” between values parts separate entries of the source, which are not always exact repeats. Equal values may be shown once.
Experiments:
Type in all cases: functional, cell-based
A2780 [1] = assay: In vitro inhibition of human ovarian cell line A2780
Outline: (§1)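 Single viable cells seeded at 4000-5000/well in DMEM with 10% fetal calf serum and left to attach overnight. Compounds dissolved in water and added at once, 10 concentrations per drug, 4 wells per concentration, 96 h exposure. Cell number in treated versus control wells read by sulforhodamine B staining; IC50 is the concentration cutting absorbance by 50% relative to controls.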

CH1 [2] = assay: In vitro inhibition of human ovarian cell line, resistant to cisplatin (CH1cisR).; outline: as §1
CH1 [3] = assay: In vitro inhibition of human ovarian cell line, resistant to doxorubicin (CH1doxR).; outline: as §1
CH1 [4] = assay: In vitro inhibition of human ovarian cell line (CH1); outline: as §1
A2780 [5] = assay: In vitro inhibition of human ovarian cell line, resistant to cisplatin (A2780cisR).; outline: as §1
SK-OV-3 = assay: In vitro inhibition of human ovarian cell line SKOV-3.; outline: as §1
CH1 [6] = assay: Resistance factor, (IC50 of CH1 doxR / IC50 of CH1); settings: Homo sapiens
A2780 [7] = assay: Resistance factor, (IC50 of A2780 cisR cisR / IC50 of A2780); settings: Homo sapiens
CH1 [8] = assay: Resistance factor, (IC50 of CH1 cisR / IC50 of CH1); settings: Homo sapiens; CH1cisR

Substance	IC50 (A2780 [1]) [µM]	IC50 (CH1 [2]) [µM]	IC50 (CH1 [3]) [µM]	IC50 (CH1 [4]) [µM]	IC50 (A2780 [5]) [µM]	IC50 (SK-OV-3) [µM]	Resistance factor (CH1 [6])	Resistance factor (A2780 [7])	Resistance factor (CH1 [8])
4'-chloro-2,2':6,2''-Terpyridineplatinum (II) complex [listing 4 of 4 here]	–	–	–	–	–	–	0.3	1.4 and 0.6	1 (2×) and 1.3
(2,2':6',2''-terpyridine)platinum (II) complex [listing 1 of 10 here]	39	5.8	1.05	5	29.5	–	–	–	–
(2,2':6',2''-terpyridine)platinum (II) complex [listing 2 of 10 here]	21.5	14	5.4	15.5	–	> 100	–	–	–
(2,2':6',2''-terpyridine)platinum (II) complex [listing 3 of 10 here]	–	18	5.7	17.5	> 100	24	–	–	–
(2,2':6',2''-terpyridine)platinum (II) complex [listing 4 of 10 here]	–	> 100	17.5	> 100	–	–	–	–	–
(2,2':6',2''-terpyridine)platinum (II) complex [listing 6 of 10 here]	16	7.5	3.95	6.1	21.5	13	–	–	–
(2,2':6',2''-terpyridine)platinum (II) complex [listing 10 of 10 here]	–	–	–	–	–	–	–	1.3 [middle of 6 runs]	0.9 (3×) and 1 (2×) and 1.2 (3×)
CARBOPLATIN [listing 2 of 2 here]	–	–	–	–	–	–	1	–	2.3
CISPLATIN [listing 2 of 2 here]	–	–	–	–	–	–	1.2	16.6	3

More lines, main results first:

IC50 (A2780 [1]) [µM]	IC50 (CH1 [2]) [µM]	IC50 (CH1 [3]) [µM]	IC50 (CH1 [4]) [µM]	IC50 (A2780 [5]) [µM]	IC50 (SK-OV-3) [µM]	Substance	Resistance factor (CH1 [6])	Resistance factor (A2780 [7])	Resistance factor (CH1 [8])
2.4	1.8	0.46	1.4	1.4	5.1	4'-chloro-2,2':6,2''-Terpyridineplatinum (II) complex [listing 1 of 4 here]	–	–	–
> 25	2.15	0.71	2.05	11	3.5	4'-chloro-2,2':6,2''-Terpyridineplatinum (II) complex [listing 2 of 4 here]	–	–	–
4.75	–	–	2.15	6.6	1.8	4'-chloro-2,2':6,2''-Terpyridineplatinum (II) complex [listing 3 of 4 here]	–	–	–
40	12.5	5	14	92	17	(2,2':6',2''-terpyridine)platinum (II) complex [listing 5 of 10 here]	–	–	–
5.8	2.1	0.85	2.1	6.7	9.2	(2,2':6',2''-terpyridine)platinum (II) complex [listing 7 of 10 here]	–	–	–
27	8.9	1.5	7.2	25	13.5	(2,2':6',2''-terpyridine)platinum (II) complex [listing 8 of 10 here]	–	–	–
11.5	4.5	3.75	5.2	23.5	15	(2,2':6',2''-terpyridine)platinum (II) complex [listing 9 of 10 here]	–	–	–
35	14	6	6.2	> 100	> 100	CARBOPLATIN [listing 1 of 2 here]	–	–	–
0.53	1.2	0.5	0.4	8.8	2.25	CISPLATIN [listing 1 of 2 here]	–	–	–

From ChEMBL document CHEMBL1132347, “Cytotoxicity of 2,2':6',2' '-terpyridineplatinum(II) complexes against human ovarian carcinoma” (J Med Chem, 1999)
